In the RNAGym collection of RNA variant scans (doi:10.1126/science.aae0568):
This sample holds only a part of the variants without activity.

B1: tRNA (parent)
chain: GUUCCGUUGGCGUAAUGGUAACGCGUCUCCCUCCUAAGGAGAAGACUGCGGGUUCGAGUCCCGUACGGAACG

Variants of: B1
Assay: yeast fitness relative to wild type (ratio to wild type); higher = fitter; tRNA-Arg(CCU), competitive growth, 37 C, YPD
Outline: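 Start and end populations of a pooled competition were compared by 100-nucleotide paired-end sequencing of gene amplicons. The Saccharomyces cerevisiae strains carried tRNA-Arg(CCU) gene variants at the native genomic locus, synthesised with a 3% per-site mutation rate at 69 sites, and competed in YPD at 37°C for 24 hours in six parallel replicates. Darwinian fitness relative to wild type was based on the change in genotype frequencies. Genotypes required ≥ 100 starting reads, and estimates < 0.5 were set to 0.5.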

Going from A20U C46U A70U to A20U G50A, the yeast fitness rises from 0.79 to 0.88.

Going from A20U C31A to A20U C31U, the yeast fitness rises from 0.803 to 0.926.

Going from A20U C55U G67A to A20U C29U G41C G44A A57U, the yeast fitness rises from no more than 0.5 to 0.805.

A21C C24G G25C G44A C55G G56A and A21C A37C C55G G58A cannot be ordered by yeast fitness: no more than 0.5 for the first, no more than 0.5 for the second.

Compared with A20U U28C G44A C46U G48A C60G C62A C66G, A21C C31G is higher in yeast fitness: 0.578 for the first, 0.657 for the second.

Compared with A21C A69C A70U, A20U G38A C46A is lower in yeast fitness: 0.686 for the first, 0.541 for the second.

A20U C31A C33G U47C C60A and A20U U26C C46U G51A cannot be ordered by yeast fitness: no more than 0.5 for the first, no more than 0.5 for the second.

Compared with A20U G25C U47A C60G, A21C A36U C55U is higher in yeast fitness: no more than 0.5 for the first, 0.626 for the second.

First: A20U U26A C61A A69C
Second: A21C A42G U54G
The yeast fitness of the first is lower: no more than 0.5 for the first, 0.555 for the second.

Going from A20U G51A to A20U G23A G56A A69C, the yeast fitness falls from 0.811 to no more than 0.5.

First: A20U C34G A37G
Second: A21C C33U C61A
The yeast fitness of the first is lower: no more than 0.5 for the first, 0.593 for the second.

A21C C22A U26C and A21C A45C C49U G67A cannot be ordered by yeast fitness: no more than 0.5 for the first, no more than 0.5 for the second.

First: A20U C31A A69C
Second: A21C C27A C49G A69C
The yeast fitness of the first is higher: 0.624 for the first, no more than 0.5 for the second.

Going from A21C C31A C33G C46A to A20U U28C C49U, the yeast fitness rises from no more than 0.5 to 0.61.

First: A21C
Second: A20U C34A C49U G58C C62A A69C
The yeast fitness of the first is higher: 0.973 for the first, no more than 0.5 for the second.

Going from A20U C29A C30A U53G C62A to A21C A37U G58A, the yeast fitness falls from 0.545 to no more than 0.5.

A21C A36U C46G C62A A69C and A21C C34U A65U cannot be ordered by yeast fitness: no more than 0.5 for the first, no more than 0.5 for the second.

First: A20U C49U G67A
Second: A21C C24A U54A A70C
The yeast fitness of the first is higher: 0.585 for the first, no more than 0.5 for the second.

Compared with A20U C60G G67A, A20U C29G C33U is higher in yeast fitness: no more than 0.5 for the first, 0.609 for the second.

First: A20U C31U G51C
Second: A21C C27U G68U
The yeast fitness of the first is lower: 0.562 for the first, 0.633 for the second.

Going from A21C C29U A57C A69U to A21C C31A C49U, the yeast fitness rises from no more than 0.5 to 0.734.

First: A21C C29G A36G C46U G58A
Second: A21C A43U
The yeast fitness of the first is lower: 0.535 for the first, 0.902 for the second.

First: A20U U47A
Second: A21C A57G G67A
The yeast fitness of the first is higher: 0.673 for the first, no more than 0.5 for the second.

First: A20U G48A C62G
Second: A20U C46U C60A
The yeast fitness of the first is higher: 0.602 for the first, 0.566 for the second.

Going from A21C A45C U47G C49U to A20U U35A G38A, the yeast fitness rises from no more than 0.5 to 0.613.

A20U C34A G67A and A20U C31G C55G C60G C66U cannot be ordered by yeast fitness: no more than 0.5 for the first, no more than 0.5 for the second.

Compared with A20U C30G A69C, A21C C27U C61U G68A is lower in yeast fitness: 0.597 for the first, no more than 0.5 for the second.

A21C C33A C61U and A21C C22G G38C A57C A65U cannot be ordered by yeast fitness: no more than 0.5 for the first, no more than 0.5 for the second.

Going from A20U G44C C55A to A20U G39A G51A U54G A65C A70C, the yeast fitness rises from no more than 0.5 to 0.554.

A20U C34A G41C G56C and A20U G41C G56C G68C cannot be ordered by yeast fitness: no more than 0.5 for the first, no more than 0.5 for the second.

Going from A20U U32A C46G to A21C C29U C31G, the yeast fitness falls from 0.586 to no more than 0.5.

A21C C24U C29U A36C and A20U U47G C62G G68A cannot be ordered by yeast fitness: no more than 0.5 for the first, no more than 0.5 for the second.

Compared with A20U G25A C27U, A20U U59C is higher in yeast fitness: 0.595 for the first, 0.917 for the second.

Going from A20U C62A to A20U C62U, the yeast fitness rises from 0.73 to 1.02.

First: A20U C66U
Second: A20U C29G C49G
The yeast fitness of the first is higher: 0.8 for the first, 0.5 for the second.

A20U G38A C49A C60G and A20U C34U G51C cannot be ordered by yeast fitness: no more than 0.5 for the first, no more than 0.5 for the second.

Compared with A21C C34G G41C G67C, A20U G23A U28C C31U G39A G56A is lower in yeast fitness: 0.653 for the first, no more than 0.5 for the second.

First: A21C A69U
Second: A20U C55G
The yeast fitness of the first is higher: 0.827 for the first, 0.669 for the second.

Going from A20U C55U to A20U U28A A40U C62A, the yeast fitness falls from 0.76 to no more than 0.5.

Compared with A20U C24G, A20U C34G G48C U59C is lower in yeast fitness: 0.601 for the first, 0.548 for the second.

A20U C61A C62U A65U A69C and A20U C49G U54C cannot be ordered by yeast fitness: no more than 0.5 for the first, no more than 0.5 for the second.

Going from A21C C29A G52A C61U to A21C C27U G41A, the yeast fitness rises from no more than 0.5 to 0.966.

A20U C27U C30A C33G A42G G51C G68C and A20U C29A C30U A36U cannot be ordered by yeast fitness: no more than 0.5 for the first, no more than 0.5 for the second.

Compared with A20U C24U A42U C46A G56A G67A, A21C A42U G58A is higher in yeast fitness: no more than 0.5 for the first, 0.549 for the second.

A21C C30G C55G and A21C C30U C31G C33U C61A cannot be ordered by yeast fitness: no more than 0.5 for the first, no more than 0.5 for the second.

Going from A21C A36C to A21C C34U C49U G63A A69U, the yeast fitness falls from 0.697 to no more than 0.5.

First: A20U C30G C33U G58C
Second: A21C C24G A65C G67C
The yeast fitness of the first is lower: no more than 0.5 for the first, 0.718 for the second.

A21C A36U C46U and A20U C34A G58A cannot be ordered by yeast fitness: no more than 0.5 for the first, no more than 0.5 for the second.

Going from A21C C27A A45U U47G to A21C C46A, the yeast fitness rises from no more than 0.5 to 0.995.

A21C C33U A36G G39A G44A C55G U59C and A20U C29U C30G C34A U35A C66A cannot be ordered by yeast fitness: no more than 0.5 for the first, no more than 0.5 for the second.

First: A20U U28A G38C A40G U59C
Second: A20U G48C
The yeast fitness of the first is lower: 0.637 for the first, 0.84 for the second.

A21C C24U U32A C61U and A20U C30U G39C A45G G68A A69C cannot be ordered by yeast fitness: no more than 0.5 for the first, no more than 0.5 for the second.

A21C C34U G51C and A20U C49A G52A C61U cannot be ordered by yeast fitness: no more than 0.5 for the first, no more than 0.5 for the second.

A20U U28G C33U U35G C60A and A20U C22U C34A U64C cannot be ordered by yeast fitness: no more than 0.5 for the first, no more than 0.5 for the second.

Compared with A21C A43C A57C, A20U C49U is higher in yeast fitness: no more than 0.5 for the first, 0.899 for the second.

Compared with A20U C49A, A20U C30G C33U C55A is lower in yeast fitness: 0.708 for the first, no more than 0.5 for the second.

A20U C31A A37C A45G G68A and A20U C29G C49G U53A cannot be ordered by yeast fitness: no more than 0.5 for the first, no more than 0.5 for the second.

A20U C27G C30G A43G A65C G68C and A20U C22A U32G cannot be ordered by yeast fitness: no more than 0.5 for the first, no more than 0.5 for the second.

First: A21C C31A U32G A40G
Second: A20U C29G C49G U54C G63C
The yeast fitness of the first is lower: no more than 0.5 for the first, 0.535 for the second.

Going from A21C A57U C60U C62U C66U to A20U G38A C55U A65G, the yeast fitness falls from 0.612 to no more than 0.5.

Compared with A20U C24U C30A C46G G48A, A20U G48C C61G C66U is higher in yeast fitness: no more than 0.5 for the first, 0.505 for the second.

Compared with A21C C27U G50A, A20U C22U A42G is lower in yeast fitness: 0.571 for the first, no more than 0.5 for the second.

A20U G48A C61A A65C and A21C A37G C49A cannot be ordered by yeast fitness: no more than 0.5 for the first, no more than 0.5 for the second.

Compared with A20U C31G G38A C61A G63A, A21C A65C is higher in yeast fitness: no more than 0.5 for the first, 0.677 for the second.

Compared with A21C A65G, A21C A65U is lower in yeast fitness: 0.863 for the first, 0.697 for the second.

First: A21C C33U
Second: A20U C30A G58C G68A
The yeast fitness of the first is higher: 0.687 for the first, no more than 0.5 for the second.

First: A20U C29U A37U
Second: A20U C27G C34U U35C A36C
The yeast fitness of the first is lower: no more than 0.5 for the first, 0.921 for the second.

A20U C27G C29U C62G and A21C C27U A57U C62G C66U cannot be ordered by yeast fitness: no more than 0.5 for the first, no more than 0.5 for the second.

Compared with A20U G50A A57U, A20U G23A G68A A69U A70U is lower in yeast fitness: 0.529 for the first, no more than 0.5 for the second.

First: A20U G23A
Second: A20U C31G U32G
The yeast fitness of the first is higher: 0.822 for the first, 0.531 for the second.

Compared with A20U C30A G67U, A20U U47A A70G is higher in yeast fitness: 0.527 for the first, 0.62 for the second.

First: A20U G39C C55G
Second: A21C A65U G67A
The yeast fitness of the first is lower: no more than 0.5 for the first, 0.543 for the second.

Compared with A20U C49U A69U, A20U G50A A65U is lower in yeast fitness: 0.683 for the first, no more than 0.5 for the second.

A21C C29U C31G A43U A65C and A20U C29G A65U cannot be ordered by yeast fitness: no more than 0.5 for the first, no more than 0.5 for the second.

Compared with A21C C46G C55U, A20U U28C A40U A70U is lower in yeast fitness: 0.523 for the first, no more than 0.5 for the second.

First: A21C C30U
Second: A21C C30A
The yeast fitness of the first is lower: 0.734 for the first, 0.802 for the second.

Compared with A21C C29U, A21C C27U G63A A65G is lower in yeast fitness: 0.824 for the first, 0.505 for the second.

First: A21C A37U
Second: A21C A37G
The yeast fitness of the first is higher: 0.646 for the first, 0.638 for the second.

First: A20U C29U C49G C55A
Second: A20U C61U G67U
The yeast fitness of the first is higher: 0.522 for the first, no more than 0.5 for the second.

A21C C34G C46A and A21C C34G C46U cannot be ordered by yeast fitness: no more than 0.5 for the first, no more than 0.5 for the second.

Compared with A20U C55G C62U, A20U G38A G67C is lower in yeast fitness: 0.508 for the first, no more than 0.5 for the second.

A20U C22U C33U and A20U C24G A70G cannot be ordered by yeast fitness: no more than 0.5 for the first, no more than 0.5 for the second.

Compared with A21C C30U C62A, A20U G38C A65G C66U is lower in yeast fitness: 0.644 for the first, no more than 0.5 for the second.

A21C A57G A69G gave a yeast fitness of no more than 0.5.
